# OX1R antag-1 – blocks the human orexin 1 receptor; inhibition, % at 6.6 µM; O43613; OX1R-expressing cells, FRET antagonist read-out; AID 485270; 330,000 compounds, 1.8% hits; in the data active = inhibition mostly above about 38%, no sharp cut-off; inactive = mostly below about 40%;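 also: 0% = agonist challenge alone and 100% = reference antagonist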
# TRPML3 ag – activates the human TRPML3 channel. Q8TDD5. HEK293 TRPML3-YFP, Fluo-8 calcium fluorescence; 100% = the carbachol control signal. activation, % at 3 µM. 220,000 compounds, 0.29% hits;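 active = activation above its plate's cutoff, the mean activation of the plate's test wells plus 3 SD, cut at about 12% in these data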;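 also: 0% = DMSO only wells and 100% = carbachol wells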
# Target sequence (Q8TDD5 whole entry, looked up): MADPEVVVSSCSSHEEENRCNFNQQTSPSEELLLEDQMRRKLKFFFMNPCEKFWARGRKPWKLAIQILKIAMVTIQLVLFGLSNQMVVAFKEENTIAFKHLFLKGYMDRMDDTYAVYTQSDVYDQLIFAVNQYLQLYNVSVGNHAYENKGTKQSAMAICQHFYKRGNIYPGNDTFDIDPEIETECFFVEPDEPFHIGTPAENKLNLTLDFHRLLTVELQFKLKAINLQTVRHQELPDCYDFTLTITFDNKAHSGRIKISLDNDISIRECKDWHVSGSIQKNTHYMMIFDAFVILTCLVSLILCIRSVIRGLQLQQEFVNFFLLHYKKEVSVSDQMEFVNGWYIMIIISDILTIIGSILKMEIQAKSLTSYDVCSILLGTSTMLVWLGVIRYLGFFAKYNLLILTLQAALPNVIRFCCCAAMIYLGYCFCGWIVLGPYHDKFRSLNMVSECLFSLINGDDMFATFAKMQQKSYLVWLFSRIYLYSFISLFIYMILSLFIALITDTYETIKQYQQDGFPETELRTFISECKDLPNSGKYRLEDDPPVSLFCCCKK
#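 Test system: HEK293 cells stably carrying human TRPML3-YFP; Doses: single dose, 3 µM final nominal compound, 0.3% DMSO final; Schedule: dye loading 1 h 37 °C then 30 min ambient, 125 s read; Technique: Fluo-8 calcium fluorescence; Benchmarks: high control carbachol 87 µM, low control DMSO.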
# TRPN1 ag – agonists of zebrafish TRPN1 channel | HEK293 zebrafish TRPN1-YFP, Fluo-8 calcium fluorescence; 100% = response to 87 µM carbachol | 220,000 compounds, 0.18% hits | AID 1424 | activation, % at 3 µM;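 active = activation above its plate's cutoff, the mean activation of test wells on that plate plus 3 SD, cut at about 19% in these data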;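 also: 0% = DMSO alone and 100% = 87 µM carbachol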
#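 Material: zebrafish TRPN1-YFP in HEK293 cells; Doses: single test compound dose, 3 µM nominal, 0.3% DMSO; Timing: dye loading 1 h at 37 °C, then 30 min room temperature; Technique: intracellular calcium fluorescence with Fluo-8; Benchmarks: high carbachol 87 µM, low DMSO alone.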
# OX1R antag-2 – blocks the human orexin 1 receptor; O43613; CHO/OX1R cells, Fluo-8 calcium fluorescence, orexin A; inhibition, % at 5 µM; 330,000 compounds, 0.43% hits; AID 434989;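 active = inhibition above its plate's threshold, mean inhibition of all tested compounds on the plate plus 3 SD, cut at about 37% in these data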;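 also: 0% = orexin A challenge wells and 100% = SB-334867-A antagonist wells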
# CHO parental Ca – signal in parental CHO cells, OX1R antagonist counter-screen. parental CHO-K1, ATP-induced calcium, Fluo-8 fluorescence. inhibition, % at 5.6 µM. 330,000 compounds, 0.63% hits;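 active = inhibition above that plate's mean sample inhibition plus 3 SD, cut at about 26% in these data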;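 also: 0% = ATP-challenged DMSO wells and 100% = DMSO wells without ATP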
#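 Test system: untransfected parental CHO cell line. Compound: one dose, 5.6 µM nominal. Detection: intracellular calcium via Fluo-8 no-wash fluorescent dye. Measure: % inhibition. Benchmarks: ATP-challenged DMSO wells low, unchallenged DMSO wells high.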
# * marks the source's active call; other numbers are inactive results; x = no result shown. An excerpt weighted towards active compounds, which were near 2.5% of everything screened.
SMILES,OX1R antag-1,TRPML3 ag,TRPN1 ag,OX1R antag-2,CHO parental Ca
CCN(C(=O)COC(=O)C1CCN(S(=O)(=O)c2cccs2)CC1)c1ccccc1,21,0,0,-25,-16
O=C(c1cccc([N+](=O)[O-])c1)N1CCOCC1,15,1,0,6,11
CN1CCCN(S(=O)(=O)c2ccc3ccccc3c2)CC1,24,x,x,-2,-11
O=S(=O)(CCNCc1cccs1)c1ccc(Cl)cc1,8,0,0,-13,-14
O=C(N/N=C/c1ccccc1C(=O)O)c1cccc(S(=O)(=O)N2CCCCC2)c1,10,x,x,-16,-10
COC(=O)c1ccccc1S(=O)(=O)N(Cc1ccco1)Cc1cc2cc(OC)ccc2[nH]c1=O,41*,1,3,4,-38
CCOc1ccc(Nc2ccc3nonc3c2[N+](=O)[O-])cc1,45*,x,x,-35,0
Cc1ccnc(SCC(=O)Nc2sc3c(c2C#N)CCCC3)n1,80*,2,5,74*,69*
CC(=O)c1ccc(OCc2cc(C(=O)NC3CCCCC3)no2)cc1,23,x,x,2,-5
CSc1nc2ccc(S(=O)(=O)N3CCOCC3)cc2s1,9,0,1,-4,-12
COc1ccc(CCNc2nc(C)nc3c2oc2ccccc23)cc1OC,54*,2,3,31,58*
CN(CC(=O)N1CCCCC1)S(=O)(=O)c1cccc2nsnc12,55*,x,x,-9,-7
Cc1[nH]c(=O)[nH]c(=O)c1S(=O)(=O)N1CCCC(C(=O)NCCc2ccccc2)C1 (centres undefined),1,1,0,-11,-12
C/C(=N\NC(=S)NC1CCCCC1)c1ccc(OC(F)F)cc1OC(F)F,37,0,0,28,41*
O=S(=O)(c1cccc(-c2n[nH]c(=S)n2-c2ccc(OC(F)(F)F)cc2)c1)N1CCOCC1,9,x,x,-6,-6
COc1ccc(-c2cnnc(N/N=C/c3ccc(O)c(O)c3)n2)cc1,75*,-1,-1,-8,0
Cc1ccc(CNC(=O)C2CC(c3ccc(C(F)(F)F)cc3)=NO2)o1 (centres undefined),28,x,x,1,62*
Cc1ccc(S(=O)(=O)N2[C@@H](c3ccccc3F)C(C(=O)O)=CC[C@H]2c2ccc3c(c2)OCO3)cc1,47*,x,x,-4,-7
COc1ccc(CCNC(=O)CSc2nc3[nH]c(=O)cc(O)c3s2)cc1,1,x,x,9,-7
O=S(=O)(c1ccccc1)c1ccc(N2CCCCCC2)cc1,24,x,x,-17,37*
COc1ccc(CNCCC(c2ccc(OC(C)C)cc2)C(C)C)cc1OC (centres undefined),-1,1,2,-34,-14
CCCN(CCC)Cc1c(C(=O)N/N=C/c2cccs2)nnn1-c1nonc1N,6,x,x,-33,-15
COc1ccc(OCCOC(=O)c2[nH]c(C)c(C(C)=O)c2C)cc1,38,4,9,-2,45*
CN(Cc1ccccc1)C(=O)c1cccnc1,5,x,x,-1,-6
CC(C)(C)c1ccc(OCCn2nc(C(=O)O)c3ccccc3c2=O)cc1,21,x,x,46*,29*
SMILES,OX1R antag-1,TRPML3 ag,TRPN1 ag,OX1R antag-2,CHO parental Ca
O=c1/c(=C\c2cccn2-c2ccccc2)sc2nc3ccccc3n12,x,1,1,x,x
COc1ccccc1NC(=O)COC(=O)c1oc2ccccc2c1C,51*,x,x,-1,-30
CCOCCCNC1=C(Cl)C(=O)c2ccccc2C1=O,71*,1,-1,-8,-7
CN(CC(=O)Nc1ccc(Cl)cc1)c1ccc(S(=O)(=O)N2CCCCC2)cc1[N+](=O)[O-],-2,0,-1,-9,-8
O=C(COc1ccc2ccccc2c1Br)N1CCCCC1,23,x,x,-21,10
O=C(COC(=O)CCc1c[nH]c2ccccc12)NCCc1ccccc1,10,x,x,0,-6
Cc1ccccc1C(=O)NNC(=O)C(=O)Nc1cccc(Cl)c1C,10,0,1,-19,-22
CCN(C(=O)CSc1nnc(-c2ccco2)n1C)c1c(N)n(Cc2ccccc2)c(=O)[nH]c1=O,3,x,x,-7,-15
CCc1ccc(NC(=O)C(CC)c2ccccc2)cc1 (centres undefined),14,11,19,24,39*
COC(=O)c1ccccc1S(=O)(=O)N(CCCO)Cc1cc2c(C)ccc(C)c2[nH]c1=O,46*,1,2,-6,-16
O=C(COc1cccc(F)c1)N[C@@H](Cc1ccccc1)c1nc2ccccc2[nH]1,61*,-1,-2,12,-12
CCOc1ccccc1NC(=O)CCSc1nc2n[nH]c(C)c2c(=N)n1-c1ccccc1Cl,53*,1,3,-21,-25
CCn1cc(C(=O)NCC2CCCO2)c2cc(OC)c(OC)cc2c1=O (centres undefined),5,0,1,-3,-12
CC1CCN(CCc2nc3cc(NC(=O)COc4ccc([N+](=O)[O-])cc4)ccc3n2C)CC1,26,x,x,-13,-7
CCOCCCNc1nc2c(C)cccn2c(=O)c1/C=C1\SC(=S)N(C(C)CC)C1=O (centres undefined),0,8,20*,45*,26
O=C(Nc1ccc2c(c1)OCCO2)C1CC(O)CN1C(=O)Nc1ccccc1 (centres undefined),3,x,x,-9,7
O=[n+]1c2c(n([O-])c3ccccc31)CCC2,28,1,0,-1,9
CCOc1ccc(CO/N=C/c2c(C)[nH]c(=O)[nH]c2=O)cc1,1,1,0,-4,-6
CCOC(=O)C1CCN(C(=O)c2cccc(NS(=O)(=O)c3ccc(Br)cc3)c2)CC1,5,x,x,-18,-26
CCCCc1ccc(NC(=O)c2ccc(NS(C)(=O)=O)cc2)cc1,26,0,1,0,-4
CC(OC(=O)c1ccc2ccccc2c1)C(=O)N(C)Cc1ccccc1 (centres undefined),38*,x,x,17,-24
COc1ccc(NC(=O)Nc2cc(C)cc(C)c2)cn1,9,1,1,-22,-12
CSc1ccc(S(=O)(=O)NCC(=O)OCC(=O)N2CCCC2=O)cc1[N+](=O)[O-],56*,x,x,-4,0
COc1cccc(NC(=O)C2CCCN(S(=O)(=O)c3cccc4cccnc34)C2)c1 (centres undefined),55*,-1,2,15,-8
COc1ccc(-c2cc(-c3c(O)c(OC)c4occc4c3OC)[nH]n2)cc1OC,70*,-1,-1,62*,-18
COc1ccc(CNC(=O)CN(c2ccc(C)cc2)S(=O)(=O)c2c(C)noc2C)cc1,44*,x,x,-5,-20
CC(=O)Nc1ccc(N=NC2C(=O)N(C(N)=S)N=C2C)cc1 (centres undefined),34*,x,x,-10,-7

# Source: PubChem BioAssay (The Scripps Research Institute Molecular Screening Center)
